Compound activity from PubChem.
MEKK2 WT-MEK5: raises or lowers MEK5 binding to wildtype human MEKK2 PB1 domain | Q9Y2U5 | bead flow cytometry, Alexa488-MEK5 binding to MEKK2 WT; actives lie on both sides | binding response (% of control), % at 10 µM | 1.1% of 290,000 active | AID 1531; in the data active = binding response below about 67% or above about 130%
MEKK3 PB1 HTS: raises or lowers MEK5 binding to the human MEKK3 PB1 domain; bead-based flow cytometry, Alexa488-MEK5 binding to MEKK3; actives lie on both sides; 0 = blocked by unlabeled MEK5, 100 = vehicle; binding response (% of control), % at 10 µM; 1.4% of 290,000 active; AID 1529;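 active = binding response more than 3 SD above or below the average of its plate-row segment, actives on both sides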;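 also: Alexa488 bead fluorescence after subtracting the streptavidin-only scavenger bead signal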
T cell modulator: T cell immune modulators affecting CD8 T cell-vesicle binding; 2C CD8+ T cell-vesicle binding, flow cytometry; hits give low values; response (vesicle binding), % at 7 µM; 0.068% of 330,000 active;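 active = response, share of CD8 T cells binding vesicles, and their 90th percentile fluorescence all below set limits, cut at about 80% in these data, passing the limit was not always enough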;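 also: values below 100% mean blocked vesicle binding to the CD8+ T cells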
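material = purified 2C TCR transgenic mouse naive CD8+ T cells | controls = Unloaded micro-vesicles (low), QL9 vesicles with 0.7% DMSO (high) | detection = cytometric PE anti-B7-1 and Alexa647 anti-CD8 signals after 1% paraformaldehyde fixation | incubation = binding step 1.5 h, 37 °C, antibody labelling 20 min, ice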
UCH37 inh: inhibitors of human deubiquitinating enzyme UCH37 | purified proteasome/UCH37, Ub-AMC cleavage fluorescence | inhibition, % (no concentration beside the values) | 0.33% of 330,000 active;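 active = mean inhibition over replicate wells above about 20%, limit read from the data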
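Material: Human UCH37 enzyme supplied as purified proteasome complex | Schedule: 30 min compound-proteasome preincubation then 25 min substrate reaction, room temperature | Detection: AMC fluorescence from Ub-AMC cleavage, excitation 355 nm, emission 460 nm | Benchmarks: Wells without proteasome as full block, compound-free enzyme plus substrate as uninhibited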
Rce1 inh: blocks yeast Ras-converting enzyme; Q03530; yeast membranes, quenched prenylated peptide cleavage fluorescence; calls only; 0.27% of 290,000 active;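 active = fall in fluorescence gain of 50% or more versus controls, with final raw signal at or below 3038400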
Target sequence (Q03530 whole entry, looked up): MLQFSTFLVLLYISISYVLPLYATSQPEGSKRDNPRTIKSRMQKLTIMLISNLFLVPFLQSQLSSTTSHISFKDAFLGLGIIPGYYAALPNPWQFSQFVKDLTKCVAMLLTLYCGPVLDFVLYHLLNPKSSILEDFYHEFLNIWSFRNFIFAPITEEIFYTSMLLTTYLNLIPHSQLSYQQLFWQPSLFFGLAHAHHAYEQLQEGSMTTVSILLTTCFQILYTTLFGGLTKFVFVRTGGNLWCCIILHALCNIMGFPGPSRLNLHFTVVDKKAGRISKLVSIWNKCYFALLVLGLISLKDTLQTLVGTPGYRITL
MEKK2mut PB1 HTS: signal of MEK5 binding to mutant human MEKK2 PB1 domain | bead flow cytometry, Alexa488-MEK5 binding to MEKK2 mutant | percent response, % at 10 µM | 0.35% of 290,000 active; in the data active = percent response above about 24%, passing the limit was not always enough
MEKK2wt confirm: raises or lowers MEK5 binding to wildtype human MEKK2, retest. AID 1892. bead flow cytometry, Alexa488-MEK5 binding to MEKK2 WT; actives lie on both sides. 2.4% of 5,900 active. shares compounds with MEKK3 PB1 HTS. binding response (% of control), % at 10 µM; in the data active = binding response below about 16% or above about 210%; inactive = in between
MEKK2mut confirm: signal of MEK5 binding to mutant human MEKK2, retest; shares compounds with MEKK3 PB1 HTS; bead flow cytometry, Alexa488-MEK5 binding to MEKK2 mutant; percent response, % at 10 µM; 2% of 5,900 active; in the data active = percent response mostly above about 71%, no sharp cut-off; inactive = mostly below about 38%;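 also: higher means compound restores mutant binding toward wildtype level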
MEKK3-MEK5 inh: confirmation of inhibitors of MEK5 binding to human MEKK3; bead flow cytometry, Alexa488-MEK5 binding to MEKK3; hits give low values; binding response (% of control), % at 10 µM; 1.8% of 5,900 active; shares compounds with MEKK3 PB1 HTS;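 active = binding response below 72% of control, or above a set upper limit, though filed actives all read lower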;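 also: lower values mean stronger disruption of MEK5 binding to MEKK3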
Each line names hits and unclear results; the compound was inactive in the other large screens (follow-up assays come after a bar, where shown); [ ] = another dose, or the depositor's remark. The list is not random: actives were taken first. Their share in the collection is about 2.5%.

OCCNCCc1c[nH]c2ccc(OCc3ccccc3)cc12	MEKK2 WT-MEK5 164.0, MEKK2mut PB1 HTS 31.0 | MEKK2wt confirm inactive | MEKK2mut confirm inactive | MEKK3-MEK5 inh inactive
O=c1cccc2n1CC1CC2CN(Cc2ccc3c(c2)OCO3)C1 (configuration not stated)	MEKK2 WT-MEK5 -1.0[inhibitor], MEKK3 PB1 HTS 2.0[inhibitor] | MEKK2wt confirm inactive | MEKK2mut confirm inactive | MEKK3-MEK5 inh inactive
CC(N)Cc1c[nH]c2ccc(OCc3cccs3)cc12 (configuration not stated)	MEKK2 WT-MEK5 140.0 | MEKK2wt confirm inactive | MEKK2mut confirm inactive | MEKK3-MEK5 inh inactive
CN(C)CCNC(=O)c1cccn(Cc2cccc(C(F)(F)F)c2)c1=O	Rce1 inh active
CCC(C)N1C(=O)/C(=C\c2cc3c4c(c2)CCCN4CCC3)C(=O)NC1=S (configuration not stated)	MEKK2 WT-MEK5 6.0[inhibitor] | MEKK2wt confirm inactive | MEKK2mut confirm inactive | MEKK3-MEK5 inh inactive
CNC(=S)N(Cc1cc2cc(OC)c(OC)cc2[nH]c1=O)C1CCCC1	none
CNC(=O)c1cccn(Cc2cccc(C(F)(F)F)c2)c1=O	none
COc1ccc2[nH]cc(CCN)c2c1	MEKK2 WT-MEK5 152.0 (no result: Rce1 inh) | MEKK2wt confirm inactive | MEKK2mut confirm inactive | MEKK3-MEK5 inh inactive
Cc1ccc(O)c(C(=O)c2cc(C(=O)NCCC(C)C)c(=O)n(CCC(C)C)c2)c1	none
O=C(c1cc(C(=O)NCc2ccc(Cl)cc2)c(=O)n(Cc2ccc(Cl)cc2)c1)c1cc(F)ccc1O	MEKK3 PB1 HTS 134.0 | MEKK2wt confirm inactive | MEKK2mut confirm inactive | MEKK3-MEK5 inh inactive
O=C1NC(=O)N(Cc2ccccc2)C(=O)/C1=C/N1CCCc2ccccc21	MEKK3 PB1 HTS 140.0 | MEKK2wt confirm inactive | MEKK2mut confirm inactive | MEKK3-MEK5 inh inactive
O=C1N(c2cccc(Cl)c2)C(c2cccnc2)N2CCCN12 (configuration not stated)	MEKK3 PB1 HTS 74.0[inhibitor] | MEKK2wt confirm inactive | MEKK2mut confirm inactive | MEKK3-MEK5 inh inactive
Cc1[nH]c2ccc(O)cc2c1CCN	none (no result: MEKK2 WT-MEK5, MEKK3 PB1 HTS, Rce1 inh, MEKK2mut PB1 HTS)
Clc1ccc(C2NCCc3[nH]cnc32)cc1 (configuration not stated)	MEKK2 WT-MEK5 137.0, MEKK2mut PB1 HTS 51.0 | MEKK2wt confirm inactive | MEKK2mut confirm inactive | MEKK3-MEK5 inh inactive
COc1ccc(CNC(C)Cc2cccs2)cc1 (configuration not stated)	none
Cc1[nH]c2ccc(OCc3ccccc3)cc2c1CCN	MEKK2 WT-MEK5 162.0 | MEKK2wt confirm inactive | MEKK2mut confirm inactive | MEKK3-MEK5 inh inactive
O=P(C(=NO)N1CCCCC1)(N1CCOCC1)N1CCOCC1	none (no result: MEKK2 WT-MEK5, MEKK3 PB1 HTS, T cell modulator, Rce1 inh, MEKK2mut PB1 HTS)
CNCC(O)c1cc(OCc2ccccc2)c(OCc2ccccc2)cc1F (configuration not stated)	MEKK2 WT-MEK5 138.0 | MEKK2wt confirm inactive | MEKK2mut confirm inactive | MEKK3-MEK5 inh inactive
CNCC(O)c1cccc(OC(=O)c2ccccc2C)c1 (configuration not stated)	none (no result: MEKK2 WT-MEK5, MEKK3 PB1 HTS, UCH37 inh, MEKK2mut PB1 HTS)
ON=Cc1c[nH]c2ccccc12	none (no result: MEKK2 WT-MEK5, MEKK3 PB1 HTS, T cell modulator, Rce1 inh, MEKK2mut PB1 HTS)
CCCCn1c(=O)c(C(=O)NCc2ccncc2)c(O)c2ccccc21	T cell modulator 77.7
CCN(CC)c1ccc(/C=N/c2sc3c(c2C#N)C2CCN3CC2)c(O)c1	MEKK2mut PB1 HTS 92.0 (no result: UCH37 inh, Rce1 inh) | MEKK2wt confirm inactive | MEKK2mut confirm inactive | MEKK3-MEK5 inh inactive
COc1ccc(CNCCc2c[nH]c3ccccc23)c(OC)c1OC	none (no result: UCH37 inh)
Clc1cccc(CNCCc2c[nH]c3ccccc23)c1	none
